Data published in article PMC9359741 (Clinical Cancer Research, 2022).
Where “and” joins values, the source holds several entries; their conditions need not be identical. Identical values can stand only once.

Columns and labels:
Assay type in all cases: in vivo, human
[1] = Phase 1b plasma pharmacokinetics of ARRY-382 and metabolites; details: for RAUC (accumulation ratio), geometric mean (geometric %CV) / Ctrough, geometric mean (geometric %CV) / RCmax (accumulation ratio), geometric mean (geometric %CV) / AUC(0-t) / Cmax / Tmax: Phase 1b; for AUC / AUC(0-t) / Cmax / Tmax: human, plasma, oral; for AUC(0-t): AUClast; for AUC(0-t) / Cmax: geometric mean (geometric %CV); for Tmax: median (range)
Procedure, shortened: (§1)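 Blood was collected for plasma test compound and its N-oxide, N-desmethyl and sulfate metabolites. Trough samples were taken ≤120 min before the oral dose on cycle 1 day 15 and day 1 of cycles 3–6. Doses were 200–400 mg QD in Phase 1b and 300 mg QD in Phase 2. Non-compartmental parameters were estimated per patient in the PK set, reported as geometric mean (geometric %CV) and Tmax as median (range).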

[2] = Phase 2 plasma pharmacokinetics of ARRY-382 and metabolites; details: for RAUC (accumulation ratio), geometric mean (geometric %CV) / Ctrough, geometric mean (geometric %CV) / RCmax (accumulation ratio), geometric mean (geometric %CV): Cycle 2 day 1, 300 mg; for AUC(0-t) / AUC / Cmax / Tmax: human, plasma, oral, 300 mg; for AUC(0-t): AUClast; for AUC(0-t) / AUC / Cmax: geometric mean (geometric %CV); for AUC: AUCtau; for Tmax: median (range)
Procedure, shortened: as §1

[3] = tested on: PD-1/PD-L1 inhibitor-refractory advanced solid tumors; experiment: Phase 2 efficacy; details: PD-1/PD-L1 IR
Procedure, shortened: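 Oral test compound 300 mg QD plus anti-PD-1 antibody 200 mg IV Q3W. PD-1/PD-L1 IR cohort: progression on anti-PD-1/PD-L1 (RECIST or irRC). prOVCA cohort: progression ≤6 months after ≥4 platinum cycles. PDA cohort: ≥1 prior systemic line. Investigator assessed best response per RECIST v1.1 and irRC. ORR used confirmed responses with Clopper–Pearson 95% CI; all dosed patients. Screening tissue was profiled for MSI/MMR, TMB and gene expression.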

[4] = tested on: CSF-1R; experiment: Phase 2 pharmacodynamic biomarkers; details: cycle 1 day 15 compared with cycle 1 day 1
Procedure, shortened: (§2)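 Blood was drawn for serum CSF-1 and CTX, plus serum osteoprotegerin and non-classical monocytes in Phase 2. Urine was collected for NTX. Samples were taken pre-dose on cycle 1 days 1, 8 and 15, on day 1 of later cycles and at discontinuation. Mean change on cycle 1 day 15 versus cycle 1 day 1 was summarized descriptively, with outliers excluded.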

[5] = tested on: CSF-1R; experiment: Phase 1b pharmacodynamic biomarkers
Procedure, shortened: as §2

[6] = Cycle 2 day 1, ARRY-382 200 mg, n = 4
[7] = Cycle 2 day 1, ARRY-382 300 mg, n = 4
[8] = Cycle 2 day 1, ARRY-382 400 mg, n = 3
[9] = 200 mg, Cycle 1 day 1, ARRY-382 200 mg, n = 6
[10] = 200 mg, Cycle 2 day 1, ARRY-382 200 mg, n = 4
[11] = 300 mg, Cycle 1 day 1, ARRY-382 300 mg, n = 6
[12] = 300 mg, Cycle 2 day 1, ARRY-382 300 mg, n = 4
[13] = 400 mg, Cycle 1 day 1, ARRY-382 400 mg, n = 7
[14] = 400 mg, Cycle 2 day 1, ARRY-382 400 mg, n = 3
[15] = Cycle 1 day 1, PD-1/PD-L1 IR, n = 18
[16] = Cycle 2 day 1, PD-1/PD-L1 IR, n = 6

Cc1cccc(Cn2nc(C3CC3)c3c(NC(=O)c4cnc5cc(OCCN6CCN(C)CC6)ccn45)cccc32)n1 [ARRY-382]
RAUC (accumulation ratio), geometric mean (geometric %CV) ([1]; Cycle 2 day 1, ARRY-382 200 mg, n = 3): 3.03 (47.9)
Ctrough, geometric mean (geometric %CV) [1, 6]: 576 (59.5) ng/mL
RCmax (accumulation ratio), geometric mean (geometric %CV) [1, 6]: 2.53 (48.2)
RAUC (accumulation ratio), geometric mean (geometric %CV) ([1]; Cycle 2 day 1, ARRY-382 300 mg, n = 2): 1.92 (NC)
Ctrough, geometric mean (geometric %CV) [1, 7]: 667 (27.7) ng/mL
RCmax (accumulation ratio), geometric mean (geometric %CV) [1, 7]: 2.51 (95.7)
RAUC (accumulation ratio), geometric mean (geometric %CV) ([1]; Cycle 2 day 1, ARRY-382 400 mg, n = 2): 3.52 (NC)
Ctrough, geometric mean (geometric %CV) [1, 8]: 627 (126) ng/mL
RCmax (accumulation ratio), geometric mean (geometric %CV) [1, 8]: 2.28 (54.2)
AUC ([1]; 200 mg): 22800 ng·h/mL
AUC(0-t) [1, 9]: 3720 ng·h/mL
AUC(0-t) [1, 10]: 22800 ng·h/mL
Cmax [1, 9]: 773 ng/mL
Cmax [1, 10]: 1560 ng/mL
Tmax [1, 9]: 2 h
Tmax [1, 10]: 2 h
AUC ([1]; 300 mg): 30600 ng·h/mL
AUC(0-t) [1, 11]: 4890 ng·h/mL
AUC(0-t) [1, 12]: 30600 ng·h/mL
Cmax [1, 11]: 995 ng/mL
Cmax [1, 12]: 2260 ng/mL
Tmax [1, 11]: 4.01 h
Tmax [1, 12]: 4.18 h
AUC ([1]; 400 mg): 30800 ng·h/mL
AUC(0-t) [1, 13]: 6790 ng·h/mL
AUC(0-t) [1, 14]: 30800 ng·h/mL
Cmax [1, 13]: 1330 ng/mL
Cmax [1, 14]: 2560 ng/mL
Tmax [1, 13]: 4.07 h
Tmax [1, 14]: 1.98 h
RAUC (accumulation ratio), geometric mean (geometric %CV) ([2]; Overall): 2.49 (35.6)
Ctrough, geometric mean (geometric %CV) ([2]; Overall, n = 15): 796 (86.9) ng/mL
RCmax (accumulation ratio), geometric mean (geometric %CV) ([2]; Overall, n = 15): 2.06 (41.9)
RAUC (accumulation ratio), geometric mean (geometric %CV) ([2]; PD-1/PD-L1 IR, n = 3): 2.67 (36.2)
Ctrough, geometric mean (geometric %CV) ([2]; PD-1/PD-L1 IR, n = 6): 878 (70.1) ng/mL
RCmax (accumulation ratio), geometric mean (geometric %CV) ([2]; PD-1/PD-L1 IR, n = 6): 2.52 (39.9)
RAUC (accumulation ratio), geometric mean (geometric %CV) ([2]; PDA, n = 3): 3.41 (23.6)
Ctrough, geometric mean (geometric %CV) ([2]; PDA, n = 4): 1,480 (17.5) ng/mL
RCmax (accumulation ratio), geometric mean (geometric %CV) ([2]; PDA, n = 4): 2.07 (53.6)
RAUC (accumulation ratio), geometric mean (geometric %CV) ([2]; prOVCA, n = 4): 1.87 (16.7)
Ctrough, geometric mean (geometric %CV) ([2]; prOVCA, n = 5): 438 (86.5) ng/mL
RCmax (accumulation ratio), geometric mean (geometric %CV) ([2]; prOVCA, n = 5): 1.62 (24.7)
AUC(0-t) ([2]; Cycle 1 day 1, Overall, n = 55): 6310 ng·h/mL
AUC(0-t) [2, 15]: 6320 ng·h/mL
AUC(0-t) ([2]; Cycle 1 day 1, PDA, n = 26): 6350 ng·h/mL
AUC(0-t) ([2]; Cycle 1 day 1, prOVCA, n = 11): 6210 ng·h/mL
AUC(0-t) ([2]; Cycle 2 day 1, Overall, n = 15): 28500 ng·h/mL
AUC(0-t) [2, 16]: 26600 ng·h/mL
AUC(0-t) ([2]; Cycle 2 day 1, PDA, n = 4): 47100 ng·h/mL
AUC(0-t) ([2]; Cycle 2 day 1, prOVCA, n = 5): 20700 ng·h/mL
AUC ([2]; Cycle 2 day 1, Overall, n = 15): 30600 ng·h/mL
AUC [2, 16]: 32100 ng·h/mL
AUC ([2]; Cycle 2 day 1, PDA, n = 4): 47100 ng·h/mL
AUC ([2]; Cycle 2 day 1, prOVCA, n = 5): 20700 ng·h/mL
Cmax ([2]; Cycle 1 day 1, Overall, n = 55): 1270 ng/mL
Cmax [2, 15]: 1240 ng/mL
Cmax ([2]; Cycle 1 day 1, PDA, n = 26): 1290 ng/mL
Cmax ([2]; Cycle 1 day 1, prOVCA, n = 11): 1260 ng/mL
Cmax ([2]; Cycle 2 day 1, Overall, n = 15): 2080 ng/mL
Cmax [2, 16]: 2130 ng/mL
Cmax ([2]; Cycle 2 day 1, PDA, n = 4): 2820 ng/mL
Cmax ([2]; Cycle 2 day 1, prOVCA, n = 5): 1580 ng/mL
Tmax [2, 15]: 1.97 h
Tmax ([2]; Cycle 1 day 1, prOVCA, n = 11): 2 h
Tmax [2, 16]: 2 h
Tmax ([2]; Cycle 2 day 1, PDA, n = 4): 3.03 h
Median OS [3]: 12.4 (95% CI, 3.6–NR) months
Median PFS [3]: 1.6 (95% CI, 1.3–4.4) months
Median irPFS per irRC [3]: 1.5 (95% CI, 1.3–4.3) months
Best overall response: CR ([3]; N = 19): 0 (0.0) n (%)
Best overall response: NE ([3]; N = 19): 2 (10.5) n (%)
Best overall response: PD ([3]; N = 19): 9 (47.4%) n (%) and 9 (47.4) n (%)
Best overall response: PR ([3]; N = 19): 0 (0.0) n (%)
Best overall response: SD ([3]; N = 19): 8 (42.1%) n (%) and 8 (42.1) n (%)
Immune-related best overall response: CR ([3]; N = 19): 0 (0.0) n (%)
Immune-related best overall response: NE ([3]; N = 19): 11 (57.9) n (%)
Immune-related best overall response: PD ([3]; N = 19): 1 (5.3) n (%)
Immune-related best overall response: PR ([3]; N = 19): 0 (0.0) n (%)
Immune-related best overall response: SD ([3]; N = 19): 7 (36.8) n (%)
ORR, % (95% CI) ([3]; confirmed, N = 19): 0.0 (0.0–17.6) %
ir-ORR, % (95% CI) ([3]; confirmed, N = 19): 0.0 (0.0–17.6) %
Change in mean CTX or NTX [4]: no significant changes
Change in mean CTX or NTX ([5]; cycle 1 day 15 compared with cycle 1 day 1): no changes
Increase in mean serum CSF-1 ([5]; cycle 1 day 15 versus cycle 1 day 1, P < 0.05): 4.5 fold
